Laboratory results: ChEMBL document CHEMBL4033615, “Protoxenicins A and B, Cytotoxic Long-Chain Acylated Xenicanes from the Soft Coral Protodendron repens” (2017)

Columns and labels:
Format in all cases: functional
Settings in all cases: for CC50: read-out: LC50 (the source's name)
MDA-MB-231 = experiment: Cytotoxic activity against human MDA-MB-231 cells
Outline: (§1)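 Human tumour lines (A-549 lung carcinoma, MDA-MB-231 breast adenocarcinoma, HT-29 colorectal carcinoma) exposed to test agent. Growth measured against untreated control cells. Survival estimated with the NCI algorithm, yielding three dose–response parameters: GI50 (50% growth inhibition), TGI (total growth inhibition) and LC50 (50% cell death).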

HT-29 = experiment: Cytotoxic activity against human HT-29 cells; outline: as §1
A549 = experiment: Cytotoxic activity against human A549 cells; outline: as §1

SMILES | GI50 (MDA-MB-231) [nM] | TGI (MDA-MB-231) [nM] | CC50 (MDA-MB-231) [nM] | GI50 (HT-29) [nM] | TGI (HT-29) [nM] | CC50 (HT-29) [nM] | GI50 (A549) [nM] | TGI (A549) [nM] | CC50 (A549) [nM]
C=C1[C@@H]2[C@@H](OC(C)=O)OC=C([C@@H](OC(C)=O)[C@@H](OC(=O)CCCCCCCCC)[C@H]3OC3(C)C)[C@H]2CC[C@](C)(O)[C@@H]2O[C@@H]2[C@H]1O | 2100 | 2800 | 3800 | 600 | 1200 | 2200 | 1100 | 1400 | 1800
COc1cccc2c1C(=O)c1c(O)c3c(c(O)c1C2=O)C[C@@](O)(C(=O)CO)C[C@@H]3O[C@H]1C[C@H](N)[C@H](O)[C@H](C)O1 [DOXORUBICIN] | 200 | 500 | 2400 | 300 | 900 | > 17200 | 200 | 900 | > 17200
C=C1[C@@H]2[C@@H](OC(C)=O)OC=C([C@@H](OC(C)=O)[C@H](C=C(C)C)OC(=O)CCCCCCCCC)[C@H]2CC/C(C)=C/[C@@H](O)[C@H]1O | 6300 | 9700 | 12900 | 1700 | 5200 | 10400 | 6100 | 10100 | 13300
